Measurements: ChEMBL document CHEMBL1154743, “A novel potent nicotinamide phosphoribosyltransferase inhibitor synthesized via click chemistry” (J Med Chem, 2010)

Key:
SH-SY5Y [1] = assay: Cytotoxicity against human SH-SY5Y cells assessed as reduction of total cellular NAD(P) level at 1 uM relative to control; type: functional; design: scale not given: the % may be the effect or the level left
NCI-H226 = assay: Growth inhibition of human NCI-H226 cells by sulforhodamine B assay; type: functional
T47D = assay: Growth inhibition of human T47D cells by sulforhodamine B assay; type: functional
ACHN = assay: Growth inhibition of human ACHN cells by sulforhodamine B assay; type: functional
SF-539 = assay: Growth inhibition of human SF539 cells by sulforhodamine B assay; type: functional
KM12 = assay: Growth inhibition of human KM12 cells by sulforhodamine B assay; type: functional
TK-10 = assay: Growth inhibition of human TK10 cells by sulforhodamine B assay; type: functional
SK-OV-3 = assay: Growth inhibition of human SKOV3 cells by sulforhodamine B assay; type: functional
EKVX = assay: Growth inhibition of human EKVX cells by sulforhodamine B assay; type: functional
A549 = assay: Growth inhibition of human A549 cells by sulforhodamine B assay; type: functional
Malme-3M = assay: Growth inhibition of human MALME-3M cells by sulforhodamine B assay; type: functional
UO-31 = assay: Growth inhibition of human UO31 cells by sulforhodamine B assay; type: functional
HCT-15 = assay: Growth inhibition of human HCT15 cells by sulforhodamine B assay; type: functional
CAKI-1 = assay: Growth inhibition of human Caki1 cells by sulforhodamine B assay; type: functional
SK-MEL-2 = assay: Growth inhibition of human SK-MEL-2 cells by sulforhodamine B assay; type: functional
A498 = assay: Growth inhibition of human A498 cells by sulforhodamine B assay; type: functional
786-0 = assay: Growth inhibition of human 786-0 cells by sulforhodamine B assay; type: functional
OVCAR-8 = assay: Growth inhibition of human OVCAR8 cells by sulforhodamine B assay; type: functional
NCI-H522 = assay: Growth inhibition of human NCI-H522 cells by sulforhodamine B assay; type: functional
MDA-MB-468 = assay: Growth inhibition of human MDA-MB-468 cells by sulforhodamine B assay; type: functional
SN12C = assay: Growth inhibition of human SN12C cells by sulforhodamine B assay; type: functional
SW-620 = assay: Growth inhibition of human SW620 cells by sulforhodamine B assay; type: functional
SH-SY5Y [2] = assay: Cytotoxicity against human SH-SY5Y cells assessed as cell viability after 48 hrs by MTT assay; type: functional, cell-based
How it was run: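 SH-SY5Y cells incubated with compound for 48 h and viability measured by MTT. Values are mean ± SEM of 8-12 determinations.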

MCF7 = assay: Growth inhibition of human MCF7 cells by sulforhodamine B assay; type: functional
SH-SY5Y [3] = assay: Cytotoxicity against human SH-SY5Y cells assessed as cell viability after 48 hrs by MTT assay relative to control in presence of NAD; type: functional
HT-29 = assay: Growth inhibition of human HT-29 cells by sulforhodamine B assay; type: functional
SK-MEL-5 = assay: Growth inhibition of human SK-MEL-5 cells by sulforhodamine B assay; type: functional; details: read-out: LC50 (the source's name)
[4] = read-out: LC50 (the source's name)

Work on `O=C(CCCCCCCn1cc(-c2cccnc2)nn1)Nc1ccccc1-c1ccccc1` yielded an Activity (SH-SY5Y [1]) of 11.6%, a GI50 (NCI-H226) of 15.5 µM and a TGI (NCI-H226) of 51.7 µM. It also gave a CC50 (NCI-H226; [4]) of over 100 µM, a GI50 (T47D) of 1230 nM and a TGI (T47D) of 16 µM. It also gave a CC50 (T47D; [4]) of over 100 µM, a GI50 (ACHN) of 18.7 µM and a TGI (ACHN) of over 100 µM. For the same molecule, the CC50 (ACHN; [4]) was over 100 µM, the GI50 (SF-539) was 61.8 nM and the TGI (SF-539) was over 100 µM. It also gave a CC50 (SF-539; [4]) of over 100 µM, a GI50 (KM12) of 1030 nM and a TGI (KM12) of 27.2 µM. For the same molecule, the CC50 (KM12; [4]) was over 100 µM, the GI50 (TK-10) was 18.2 µM and the TGI (TK-10) was over 100 µM. For the same molecule, the CC50 (TK-10; [4]) was over 100 µM, the GI50 (SK-OV-3) was 20.5 µM and the TGI (SK-OV-3) was over 100 µM. It also gave a CC50 (SK-OV-3; [4]) of over 100 µM, a GI50 (EKVX) of 8.46 µM and a TGI (EKVX) of over 100 µM. It also gave a CC50 (EKVX; [4]) of over 100 µM, a GI50 (A549) of 2100 nM and a TGI (A549) of over 100 µM. For the same molecule, the CC50 (A549; [4]) was over 100 µM, the GI50 (Malme-3M) was 12.2 µM and the TGI (Malme-3M) was 62.8 µM. The CC50 (Malme-3M; [4]) was over 100 µM, the GI50 (UO-31) was 16.9 µM and the TGI (UO-31) was 93 µM. It also gave a CC50 (UO-31; [4]) of over 100 µM, a GI50 (HCT-15) of 257 nM and a TGI (HCT-15) of over 100 µM. For the same molecule, the CC50 (HCT-15; [4]) was over 100 µM, the GI50 (CAKI-1) was 776 nM and the TGI (CAKI-1) was over 100 µM. The CC50 (CAKI-1; [4]) was over 100 µM, the GI50 (SK-MEL-2) was 12.8 µM and the TGI (SK-MEL-2) was 46.2 µM. It also gave a CC50 (SK-MEL-2; [4]) of 57 µM, a GI50 (A498) of 15.9 µM and a TGI (A498) of over 100 µM. It also gave a CC50 (A498; [4]) of over 100 µM, a GI50 (786-0) of 7.33 µM and a TGI (786-0) of over 100 µM. For the same molecule, the CC50 (786-0; [4]) was over 100 µM, the GI50 (OVCAR-8) was 57.4 nM and the TGI (OVCAR-8) was over 38 µM. For the same molecule, the CC50 (OVCAR-8; [4]) was over 100 µM, the GI50 (NCI-H522) was 91.4 nM and the TGI (NCI-H522) was over 100 µM. For the same molecule, the CC50 (NCI-H522; [4]) was over 100 µM, the GI50 (MDA-MB-468) was 7.34 µM and the TGI (MDA-MB-468) was over 100 µM. For the same molecule, the CC50 (MDA-MB-468; [4]) was over 100 µM, the GI50 (SN12C) was 42.6 nM and the TGI (SN12C) was over 100 µM. For the same molecule, the CC50 (SN12C; [4]) was over 100 µM, the GI50 (SW-620) was 61.5 nM and the TGI (SW-620) was over 100 µM. It also gave a CC50 (SW-620; [4]) of over 100 µM, an IC50 (SH-SY5Y [2]) of 3.8 nM and a GI50 (MCF7) of 3.42 µM. The TGI (MCF7) was 50.1 µM, the CC50 (MCF7; [4]) was over 100 µM and the Activity (SH-SY5Y [3]) was 97%. For the same molecule, the GI50 (HT-29) was 460 nM, the TGI (HT-29) was over 100 µM and the CC50 (HT-29; [4]) was over 100 µM. It also gave a CC50 (SK-MEL-5) of 42.4 µM.
